In brackets after ≈: the same amount, converted by molar mass.
Experiments:
[1] = tested on: Respiratory syncytial virus; experiment: Antiviral activity against Respiratory syncytial virus infected in human HeLa cells assessed as inhibition of virus induced cytopathicity by visual scoring of CPE; type: functional, organism-based
Feline coronavirus = experiment: Antiviral activity against Feline coronavirus infected in cat CRFK cells assessed as inhibition of virus induced cytopathicity after 2 to 4 days by MTS assay; type: functional, organism-based; conditions: Alphacoronavirus 1, CRFK
Human alphaherpesvirus 1 [2] = experiment: Antiviral activity against thymidine kinase deficient acyclovir-resistant Herpes simplex virus 1 KOS infected in HEL cells assessed as inhibition of virus induced cytopathicity after 2 to 4 days by MTS assay; type: functional, organism-based; conditions: Human alphaherpesvirus 1, KOS
Human alphaherpesvirus 2 = experiment: Antiviral activity against Herpes simplex virus 2 G infected in HEL cells assessed as inhibition of virus induced cytopathicity after 2 to 4 days by MTS assay; type: functional, organism-based; conditions: Human alphaherpesvirus 2, strain G
[3] = tested on: Vesicular stomatitis virus; experiment: Antiviral activity against Vesicular stomatitis virus infected in human HeLa cells assessed as inhibition of virus induced cytopathicity by visual scoring of CPE; type: functional, organism-based
Influenza B virus [4] = experiment: Antiviral activity against Influenza B virus infected in MDCK cells assessed as inhibition of virus induced cytopathicity by visual scoring of CPE; type: functional, organism-based
[5] = Cytotoxicity against MDCK cells assessed as altered cell morphology; type: cell-based, Canis lupus familiaris; conditions: dog
Procedure, shortened: (§1)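 Uninfected cell cultures run alongside the antiviral assays, exposed to serial compound dilutions and incubated at 37 °C for 2–4 days. Toxicity was scored microscopically and reported as the minimum cytotoxic concentration (MCC), the lowest concentration causing a detectable change in normal cell morphology.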

Vaccinia virus = experiment: Antiviral activity against Vaccinia virus infected in HEL cells assessed as inhibition of virus induced cytopathicity after 2 to 4 days by MTS assay; type: functional, organism-based; conditions: Orthopoxvirus vaccinia
[6] = tested on: Respiratory syncytial virus; experiment: Antiviral activity against Respiratory syncytial virus infected in human HeLa cells assessed as inhibition of virus induced cytopathicity after 2 to 4 days by MTS assay; type: functional, organism-based
HeLa = experiment: Cytotoxicity against human HeLa cells assessed as cell viability by MTS assay; type: cell-based; conditions: hela
Procedure, shortened: (§2)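 Uninfected cultures were run in parallel with the antiviral assays. Viability was read by colorimetric formazan MTS assay.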

[7] = tested on: Vesicular stomatitis virus; experiment: Antiviral activity against Vesicular stomatitis virus infected in HEL cells assessed as inhibition of virus induced cytopathicity after 2 to 4 days by MTS assay; type: functional, organism-based
Felid alphaherpesvirus 1 = experiment: Antiviral activity against Feline herpesvirus 1 infected in cat CRFK cells assessed as inhibition of virus induced cytopathicity after 2 to 4 days by MTS assay; type: functional, organism-based; conditions: Felid alphaherpesvirus 1, CRFK
[8] = Cytotoxicity against african green monkey Vero cells assessed as altered cell morphology; type: cell-based; conditions: chlorocebus sabaeus; procedure, shortened: as §1
Influenza A virus [9] = experiment: Antiviral activity against Influenza A H3N2 virus subtype infected in MDCK cells assessed as inhibition of virus induced cytopathicity by visual scoring of CPE; type: functional, organism-based
Bacillus subtilis = experiment: Antimicrobial activity against Bacillus subtilis after 24 hrs by tube dilution method; type: functional
Procedure, shortened: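 Serial dilutions in double-strength nutrient broth (I.P.) with ciprofloxacin as reference, tube dilution, incubated 37 °C for 24 h. MIC is the lowest concentration that inhibited growth.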

Aspergillus niger = experiment: Antimicrobial activity against Aspergillus niger after 7 days by tube dilution method; type: functional; conditions: 168 h
Human respirovirus 3 = experiment: Antiviral activity against parainfluenza-3 virus infected in african green monkey Vero cells assessed as inhibition of virus induced cytopathicity after 2 to 4 days by MTS assay; type: functional, organism-based; conditions: Human respirovirus 3, Vero
Sindbis virus = experiment: Antiviral activity against Sindbis virus infected in african green monkey Vero cells assessed as inhibition of virus induced cytopathicity after 2 to 4 days by MTS assay; type: functional, organism-based
Escherichia coli = experiment: Antimicrobial activity against Escherichia coli after 24 hrs by tube dilution method; type: functional
Coxsackievirus B4 [10] = experiment: Antiviral activity against coxsackievirus B4 infected in human HeLa cells assessed as inhibition of virus induced cytopathicity after 2 to 4 days by MTS assay; type: functional, organism-based; conditions: Enterovirus B
[11] = Cytotoxicity against human HEL cells assessed as altered cell morphology; type: cell-based; procedure, shortened: as §1
[12] = Cytotoxicity against human HeLa cells assessed as altered cell morphology; type: cell-based; procedure, shortened: as §1
MDCK = experiment: Cytotoxicity against MDCK cells assessed as cell viability by MTS assay; type: cell-based, Canis lupus familiaris; conditions: dog, mdck; procedure, shortened: as §2
Candida albicans = experiment: Antimicrobial activity against Candida albicans after 48 hrs by tube dilution method; type: functional
Human alphaherpesvirus 1 [13] = experiment: Antiviral activity against Herpes simplex virus 1 KOS infected in HEL cells assessed as inhibition of virus induced cytopathicity after 2 to 4 days by MTS assay; type: functional, organism-based; conditions: Human alphaherpesvirus 1, KOS
[14] = Cytotoxicity against cat CRFK cells assessed as cell viability by MTS assay; type: cell-based, Felis catus; conditions: crfk; procedure, shortened: as §2
[15] = tested on: Vesicular stomatitis virus; experiment: Antiviral activity against Vesicular stomatitis virus infected in human HeLa cells assessed as inhibition of virus induced cytopathicity after 2 to 4 days by MTS assay; type: functional, organism-based
Staphylococcus aureus = experiment: Antimicrobial activity against Staphylococcus aureus after 24 hrs by tube dilution method; type: functional
Coxsackievirus B4 [16] = experiment: Antiviral activity against Coxsackie virus B4 infected in african green monkey Vero cells assessed as inhibition of virus induced cytopathicity after 2 to 4 days by MTS assay; type: functional, organism-based; conditions: Enterovirus B
Coxsackievirus B4 [17] = experiment: Antiviral activity against coxsackievirus B4 infected in human HeLa cells assessed as inhibition of virus induced cytopathicity by visual scoring of CPE; type: functional, organism-based; conditions: Enterovirus B
Influenza A virus [18] = experiment: Antiviral activity against Influenza A H3N2 virus subtype infected in MDCK cells assessed as inhibition of virus induced cytopathicity after 2 to 4 days by MTS assay; type: functional, organism-based
Punta Toro virus = experiment: Antiviral activity against Punta Toro virus infected in african green monkey Vero cells assessed as inhibition of virus induced cytopathicity after 2 to 4 days by MTS assay; type: functional, organism-based
[19] = tested on: Mammalian orthoreovirus 1; experiment: Antiviral activity against Reovirus 1 virus infected in african green monkey Vero cells assessed as inhibition of virus induced cytopathicity after 2 to 4 days by MTS assay; type: functional, organism-based; conditions: Mammalian orthoreovirus 1, Vero
Influenza B virus [20] = experiment: Antiviral activity against Influenza B virus infected in MDCK cells assessed as inhibition of virus induced cytopathicity after 2 to 4 days by MTS assay; type: functional, organism-based

Structure (SMILES) | EC50 [1] [µg/mL] | EC50 (Feline coronavirus) [µg/mL] | EC50 (Human alphaherpesvirus 1 [2]) [µg/mL] | EC50 (Human alphaherpesvirus 2) [µg/mL] | EC50 [3] [µg/mL] | EC50 (Influenza B virus [4]) [µg/mL] | MCC [5] [µg/mL] | EC50 (Vaccinia virus) [µg/mL] | EC50 [6] [µg/mL] | CC50 (HeLa) [µg/mL] | EC50 [7] [µg/mL] | EC50 (Felid alphaherpesvirus 1) [µg/mL] | MCC [8] [µg/mL] | EC50 (Influenza A virus [9]) [µg/mL] | MBC (Bacillus subtilis) [µg/mL] | MFC (Aspergillus niger) [µg/mL] | EC50 (Human respirovirus 3) [µg/mL] | EC50 (Sindbis virus) [µg/mL] | MBC (Escherichia coli) [µg/mL] | EC50 (Coxsackievirus B4 [10]) [µg/mL] | further results
CCCCC(=O)n1c(-c2ccc(S(=O)(=O)O)cc2)nc2ccccc21 | > 100 | > 100 | > 100 | > 100 | > 100 | > 100 | > 100 | > 100 | > 100 | > 100 | > 100 | > 100 | > 100 | > 100 | 6.25 (≈ 17.4 µM) | > 50 | > 100 | > 100 | 6.25 (≈ 17.4 µM) | > 100 | MCC [11]: > 100 µg/mL; MCC [12]: > 100 µg/mL; CC50 (MDCK): > 100 µg/mL; MFC (Candida albicans): 12.5 µg/mL (≈ 34.9 µM); EC50 (Human alphaherpesvirus 1 [13]): > 100 µg/mL; CC50 [14]: > 100 µg/mL; EC50 [15]: > 100 µg/mL; MBC (Staphylococcus aureus): 6.25 µg/mL (≈ 17.4 µM); EC50 (Coxsackievirus B4 [16]): > 100 µg/mL; EC50 (Coxsackievirus B4 [17]): > 100 µg/mL; EC50 (Influenza A virus [18]): > 100 µg/mL; EC50 (Punta Toro virus): > 100 µg/mL; EC50 [19]: > 100 µg/mL; EC50 (Influenza B virus [20]): > 100 µg/mL
O=C(c1ccc(Cl)cc1)n1c(-c2ccc(S(=O)(=O)O)cc2)nc2ccccc21 | > 100 | > 100 | > 100 | > 100 | > 100 | > 100 | > 100 | > 100 | > 100 | > 100 | > 100 | > 100 | > 100 | > 100 | > 50 | > 50 | > 100 | > 100 | 1.56 (≈ 3.78 µM) | > 100 | MCC [11]: > 100 µg/mL; MCC [12]: > 100 µg/mL; CC50 (MDCK): > 100 µg/mL; MFC (Candida albicans): > 50 µg/mL; EC50 (Human alphaherpesvirus 1 [13]): > 100 µg/mL; CC50 [14]: > 100 µg/mL; EC50 [15]: > 100 µg/mL; MBC (Staphylococcus aureus): 25 µg/mL (≈ 60.6 µM); EC50 (Coxsackievirus B4 [16]): > 100 µg/mL; EC50 (Coxsackievirus B4 [17]): > 100 µg/mL; EC50 (Influenza A virus [18]): > 100 µg/mL; EC50 (Punta Toro virus): > 100 µg/mL; EC50 [19]: > 100 µg/mL; EC50 (Influenza B virus [20]): > 100 µg/mL
C=C(C)C(=O)n1c(-c2ccc(S(=O)(=O)O)cc2)nc2ccccc21 | > 100 | > 100 | > 100 | > 100 | > 100 | > 100 | > 100 | > 100 | > 100 | > 100 | > 100 | > 100 | > 100 | > 100 | 12.5 (≈ 36.5 µM) | > 50 | > 100 | > 100 | 12.5 (≈ 36.5 µM) | > 100 | MCC [11]: > 100 µg/mL; MCC [12]: > 100 µg/mL; CC50 (MDCK): > 100 µg/mL; MFC (Candida albicans): > 50 µg/mL; EC50 (Human alphaherpesvirus 1 [13]): > 100 µg/mL; CC50 [14]: > 100 µg/mL; EC50 [15]: > 100 µg/mL; MBC (Staphylococcus aureus): 6.25 µg/mL (≈ 18.3 µM); EC50 (Coxsackievirus B4 [16]): > 100 µg/mL; EC50 (Coxsackievirus B4 [17]): > 100 µg/mL; EC50 (Influenza A virus [18]): > 100 µg/mL; EC50 (Punta Toro virus): > 100 µg/mL; EC50 [19]: > 100 µg/mL; EC50 (Influenza B virus [20]): > 100 µg/mL

Source: ChEMBL document CHEMBL1629526, “4-[1-(Substituted aryl/alkyl carbonyl)-benzoimidazol-2-yl]-benzenesulfonic acids: synthesis, antimicrobial activity, QSAR studies, and antiviral evaluation” (Eur J Med Chem, 2010)
